Laboratory results reported in ChEMBL document CHEMBL2021781, “Dual targeting of histone deacetylase and topoisomerase II with novel bifunctional inhibitors” (J Med Chem, 2012).
Calls of active or inactive are those of the source. The rule behind the calls is not given here.

What was measured:
DU-145 = experiment: Antiproliferative activity against human DU145 cells after 72 hrs by MTS assay; assay type: functional, cell-based; details: DU-145, 72 h
How it was run: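 DU-145 cells passaged 24 h before dosing and exposed 72 h; compounds from 10 mM DMSO stocks; controls given media with 0.1% DMSO; 37°C, 5% CO2. Viability read by MTS assay, with Trypan Blue staining also used. IC50 from the average of two experiments, each run in triplicate.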

[1] = biological target: Histone deacetylase (HDAC1 and HDAC2) (Homo sapiens, UniProt Q13547+Q92769); experiment: Inhibition of HDAC1/2 in human HeLa cell nuclear extract using Fluor de Lys as substrate after 15 mins by fluorometric analysis; assay type: protein assay
Histone deacetylase 1 = Histone deacetylase 1 (Homo sapiens, UniProt Q13547); experiment: Inhibition of HDAC1 in human HeLa cell nuclear extract using Fluor de Lys as substrate after 15 mins by fluorometric analysis
[2] = biological target: T1, Protein deacetylase HDAC6 (Homo sapiens, UniProt Q9UBN7); experiment: Inhibition of HDAC6 in human HeLa cell nuclear extract using Fluor de Lys as substrate after 15 mins by fluorometric analysis
T1 sequence (Q9UBN7 whole entry): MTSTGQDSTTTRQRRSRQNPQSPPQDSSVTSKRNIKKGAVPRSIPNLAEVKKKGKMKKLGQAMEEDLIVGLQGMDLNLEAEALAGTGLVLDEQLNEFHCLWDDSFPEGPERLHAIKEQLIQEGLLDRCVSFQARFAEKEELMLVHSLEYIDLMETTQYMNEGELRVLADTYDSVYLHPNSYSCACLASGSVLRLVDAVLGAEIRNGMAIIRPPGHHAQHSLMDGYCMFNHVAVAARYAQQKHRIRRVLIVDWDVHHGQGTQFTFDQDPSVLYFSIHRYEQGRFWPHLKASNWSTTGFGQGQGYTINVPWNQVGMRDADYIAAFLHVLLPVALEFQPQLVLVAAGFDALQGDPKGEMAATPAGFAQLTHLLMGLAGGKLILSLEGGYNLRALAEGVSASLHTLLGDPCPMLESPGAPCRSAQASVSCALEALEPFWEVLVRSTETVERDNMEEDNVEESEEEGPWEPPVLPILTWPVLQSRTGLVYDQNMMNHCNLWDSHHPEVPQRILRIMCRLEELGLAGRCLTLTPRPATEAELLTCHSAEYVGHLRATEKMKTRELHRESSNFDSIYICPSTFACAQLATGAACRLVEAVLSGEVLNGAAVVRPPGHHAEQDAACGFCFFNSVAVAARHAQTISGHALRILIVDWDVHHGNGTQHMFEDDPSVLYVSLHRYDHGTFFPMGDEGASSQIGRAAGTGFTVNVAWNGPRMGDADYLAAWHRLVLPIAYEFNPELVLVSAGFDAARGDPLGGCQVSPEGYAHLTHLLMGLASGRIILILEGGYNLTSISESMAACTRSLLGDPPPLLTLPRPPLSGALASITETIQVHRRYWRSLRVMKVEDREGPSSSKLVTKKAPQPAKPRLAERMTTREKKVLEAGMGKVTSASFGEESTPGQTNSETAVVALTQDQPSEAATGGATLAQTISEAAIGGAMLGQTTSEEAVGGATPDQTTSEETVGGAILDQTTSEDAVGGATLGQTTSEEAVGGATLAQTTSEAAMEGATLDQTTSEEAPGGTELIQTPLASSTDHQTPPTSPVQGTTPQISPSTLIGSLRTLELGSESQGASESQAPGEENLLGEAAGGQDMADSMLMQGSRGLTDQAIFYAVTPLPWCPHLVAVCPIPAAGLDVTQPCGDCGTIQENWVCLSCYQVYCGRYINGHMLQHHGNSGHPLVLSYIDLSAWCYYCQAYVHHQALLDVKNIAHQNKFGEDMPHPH

Histone deacetylase 8 = biological target: T2, Histone deacetylase 8 (Homo sapiens, UniProt Q9BY41); experiment: Inhibition of HDAC8 in human HeLa cell nuclear extract using Fluor de Lys as substrate after 15 mins by fluorometric analysis
T2 sequence (Q9BY41 whole entry): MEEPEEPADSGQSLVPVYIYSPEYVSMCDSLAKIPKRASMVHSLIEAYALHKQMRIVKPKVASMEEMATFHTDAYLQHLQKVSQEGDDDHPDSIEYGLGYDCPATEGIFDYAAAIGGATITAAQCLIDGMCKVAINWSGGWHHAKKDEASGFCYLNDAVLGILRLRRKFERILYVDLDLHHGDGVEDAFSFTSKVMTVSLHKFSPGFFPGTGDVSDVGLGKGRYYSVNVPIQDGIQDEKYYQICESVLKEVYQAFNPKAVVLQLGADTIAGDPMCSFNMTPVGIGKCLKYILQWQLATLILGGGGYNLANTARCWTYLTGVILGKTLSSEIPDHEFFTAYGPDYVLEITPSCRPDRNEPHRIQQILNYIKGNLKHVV

[3] = biological target: DNA topoisomerase 2-alpha (Homo sapiens) (UniProt P11388); experiment: Inhibition of Topoisomerase 2 assessed as kinetoplast DNA decatenation at 50 uM after 10 mins by electrophoretic analysis
SK-MES-1 = experiment: Antiproliferative activity against human SKMES1 cells after 72 hrs by MTS assay; assay type: functional, cell-based; details: SK-MES-1, 72 h
MCF7 = experiment: Antiproliferative activity against human MCF7 cells after 72 hrs by MTS assay; assay type: functional, cell-based; details: MCF7, 72 h
[4] = biological target: T3, Histone deacetylase (Homo sapiens) (UniProt Q13547+O15379+Q9UBN7+Q92769+Q9UQL6+Q8WUI4+Q9BY41+Q96DB2+P56524+Q9UKV0+Q969S8); experiment: Inhibition of HDAC in human DU145 cells assessed as upregulation of p21waf1 protein expression at 0.1 uM after 24 hrs by Western blot analysis; assay type: cell-based; details: DU-145
How it was run: (§1)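 DU-145 cells passaged 24 h before dosing, then exposed 24 h to compound in growth medium (final DMSO 0.1%); controls received 0.1% DMSO. Lysed in RIPA with protease inhibitors at 4°C, cleared at 14,000 × g. Protein quantified against BSA, boiled, transferred to nitrocellulose. Probed for acetyl-H3, acetyl-H4 and p21waf1 with actin loading control; read by near-infrared scanning at 700/800 nm.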

[5] = biological target: T3, Histone deacetylase (Homo sapiens); experiment: Inhibition of HDAC in human DU145 cells assessed as histone H4 acetylation after 24 hrs by Western blot analysis; assay type: cell-based; details: DU-145; how it was run: as §1
[6] = biological target: T3, Histone deacetylase (Homo sapiens); experiment: Inhibition of HDAC in human DU145 cells assessed as histone H3 hyperacetylation at 0.1 to 0.5 uM after 24 hrs by Western blot analysis; assay type: cell-based; details: DU-145; how it was run: as §1
[7] = biological target: T4, Protein deacetylase HDAC6 (Homo sapiens) (UniProt Q9UBN7); experiment: Inhibition of HDAC6-mediated tubulin acetylation in human DU145 cells at 90 nM after 4 hrs by Western blot analysis; assay type: cell-based; details: DU-145
T4 sequence (whole entry): T1 sequence (Q9UBN7 whole entry)
How it was run: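 DU-145 cells passaged 24 h before dosing, then treated 4 h, with no more than 0.1% DMSO including controls. Lysis in RIPA buffer with protease inhibitors, protein quantified against a BSA standard, SDS-PAGE and transfer. Blots probed with rabbit anti-tubulin and mouse anti-acetyl tubulin, read by near-infrared imaging at 700/800 nm.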

[8] = biological target: T4, Protein deacetylase HDAC6 (Homo sapiens); experiment: Inhibition of HDAC6-mediated tubulin acetylation in human DU145 cells at 500 nM after 4 hrs by Western blot analysis; assay type: cell-based; details: DU-145
How it was run: (§2)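 Lysed in RIPA with protease inhibitors, cleared 14,000 RPM at 4°C. Immunoblotted, probing acetylated versus total tubulin; p21 also checked. Near-infrared detection at 700/800 nm.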

[9] = biological target: T3, Histone deacetylase (Homo sapiens); experiment: Inhibition of HDAC in human DU145 cells assessed as upregulation of p21 expression at IC50 concentration after 4 hrs by Western blot analysis relative to control; assay type: cell-based; details: DU-145; how it was run: as §2
[10] = biological target: T3, Histone deacetylase (Homo sapiens); experiment: Inhibition of HDAC in human DU145 cells assessed as upregulation of p21 expression at 5 times IC50 concentration after 4 hrs by Western blot analysis relative to control; assay type: cell-based; details: DU-145; how it was run: as §2
[11] = biological target: DNA topoisomerase 2-alpha (Homo sapiens) (UniProt P11388); experiment: Inhibition of topoisomerase 2 in human DU145 cells assessed as stabilization of enzyme-DNA cleavage complex at 90 nM after 30 mins by immunoblot analysis; assay type: cell-based; details: DU-145
[12] = biological target: DNA topoisomerase 2-alpha (Homo sapiens) (UniProt P11388); experiment: Inhibition of topoisomerase 2 in human DU145 cells assessed as stabilization of enzyme-DNA cleavage complex at 90 nM after 72 hrs by immunoblot analysis; assay type: cell-based; details: DU-145
[13] = Drug uptake in human DU145 cell nucleus at 1 uM after 4 hrs by confocal microscopic analysis; assay type: ADME, cell-based; details: du-145, 4 h
How it was run: (§3)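 Cells plated on glass coverslips 24 h beforehand, then incubated in fresh medium with compound at 1 μM for 4 h. Washed with PBS, coverslips mounted and imaged by confocal microscopy at 488 nm excitation. DU-145 (prostate carcinoma) shown in main text; A549 lung tumour cells treated likewise.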

[14] = Drug uptake in human DU145 cell perinuclear region at 1 uM after 4 hrs by confocal microscopic analysis; assay type: ADME, cell-based; details: du-145, 4 h
How it was run: (§4)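 Cells plated on glass coverslips 24 h ahead, then given fresh media with compound at 1 μM for 4 h. After a PBS wash, coverslips were mounted and intracellular distribution imaged by confocal microscopy, excitation 488 nm. Done in DU-145 cells, with A549 lung tumor cells also examined.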

[15] = Drug uptake in human A549 cell nucleus at 1 uM after 4 hrs by confocal microscopic analysis; assay type: ADME, cell-based; details: a549, 4 h; how it was run: as §3
[16] = Drug uptake in human A549 cell perinuclear region at 1 uM after 4 hrs by confocal microscopic analysis; assay type: ADME, cell-based; details: a549, 4 h; how it was run: as §4
[17] = biological target: DNA topoisomerase 2-alpha (Homo sapiens) (UniProt P11388); experiment: Inhibition of topoisomerase 2 in human DU145 cells assessed as stabilization of enzyme-DNA cleavage complex at […] after 30 mins by immunoblot analysis; assay type: cell-based; details: DU-145
[18] = biological target: DNA topoisomerase 2-alpha (Homo sapiens) (UniProt P11388); experiment: Inhibition of topoisomerase 2 in human DU145 cells assessed as stabilization of enzyme-DNA cleavage complex at […] after 72 hrs by immunoblot analysis; assay type: cell-based; details: DU-145
[19] = Drug uptake in human DU145 cell vesicle like body at 1 uM after 4 hrs by confocal microscopic analysis; assay type: ADME, cell-based; details: du-145, 4 h; how it was run: as §3
[20] = Drug uptake in human A549 cell vesicle like body at 1 uM after 4 hrs by confocal microscopic analysis; assay type: ADME, cell-based; details: a549, 4 h; how it was run: as §3
[21] = biological target: T4, Protein deacetylase HDAC6 (Homo sapiens); details: DU-145, 10 uM

Chain of Histone deacetylase 1 (Q13547 whole entry): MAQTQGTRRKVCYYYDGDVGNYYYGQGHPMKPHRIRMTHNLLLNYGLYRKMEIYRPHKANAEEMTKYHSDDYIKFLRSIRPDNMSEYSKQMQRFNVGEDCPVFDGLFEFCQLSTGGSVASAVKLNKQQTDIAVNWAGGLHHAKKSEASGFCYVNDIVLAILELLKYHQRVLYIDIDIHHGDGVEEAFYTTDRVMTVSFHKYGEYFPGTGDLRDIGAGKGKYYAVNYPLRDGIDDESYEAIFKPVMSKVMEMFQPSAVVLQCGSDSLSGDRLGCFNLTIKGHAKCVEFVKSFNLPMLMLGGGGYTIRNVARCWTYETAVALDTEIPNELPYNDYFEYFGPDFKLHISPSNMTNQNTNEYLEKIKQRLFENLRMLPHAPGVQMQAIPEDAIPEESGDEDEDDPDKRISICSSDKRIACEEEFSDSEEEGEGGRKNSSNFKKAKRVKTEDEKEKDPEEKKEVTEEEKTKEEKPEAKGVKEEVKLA
Chain of DNA topoisomerase 2-alpha (Homo sapiens) (P11388 whole entry): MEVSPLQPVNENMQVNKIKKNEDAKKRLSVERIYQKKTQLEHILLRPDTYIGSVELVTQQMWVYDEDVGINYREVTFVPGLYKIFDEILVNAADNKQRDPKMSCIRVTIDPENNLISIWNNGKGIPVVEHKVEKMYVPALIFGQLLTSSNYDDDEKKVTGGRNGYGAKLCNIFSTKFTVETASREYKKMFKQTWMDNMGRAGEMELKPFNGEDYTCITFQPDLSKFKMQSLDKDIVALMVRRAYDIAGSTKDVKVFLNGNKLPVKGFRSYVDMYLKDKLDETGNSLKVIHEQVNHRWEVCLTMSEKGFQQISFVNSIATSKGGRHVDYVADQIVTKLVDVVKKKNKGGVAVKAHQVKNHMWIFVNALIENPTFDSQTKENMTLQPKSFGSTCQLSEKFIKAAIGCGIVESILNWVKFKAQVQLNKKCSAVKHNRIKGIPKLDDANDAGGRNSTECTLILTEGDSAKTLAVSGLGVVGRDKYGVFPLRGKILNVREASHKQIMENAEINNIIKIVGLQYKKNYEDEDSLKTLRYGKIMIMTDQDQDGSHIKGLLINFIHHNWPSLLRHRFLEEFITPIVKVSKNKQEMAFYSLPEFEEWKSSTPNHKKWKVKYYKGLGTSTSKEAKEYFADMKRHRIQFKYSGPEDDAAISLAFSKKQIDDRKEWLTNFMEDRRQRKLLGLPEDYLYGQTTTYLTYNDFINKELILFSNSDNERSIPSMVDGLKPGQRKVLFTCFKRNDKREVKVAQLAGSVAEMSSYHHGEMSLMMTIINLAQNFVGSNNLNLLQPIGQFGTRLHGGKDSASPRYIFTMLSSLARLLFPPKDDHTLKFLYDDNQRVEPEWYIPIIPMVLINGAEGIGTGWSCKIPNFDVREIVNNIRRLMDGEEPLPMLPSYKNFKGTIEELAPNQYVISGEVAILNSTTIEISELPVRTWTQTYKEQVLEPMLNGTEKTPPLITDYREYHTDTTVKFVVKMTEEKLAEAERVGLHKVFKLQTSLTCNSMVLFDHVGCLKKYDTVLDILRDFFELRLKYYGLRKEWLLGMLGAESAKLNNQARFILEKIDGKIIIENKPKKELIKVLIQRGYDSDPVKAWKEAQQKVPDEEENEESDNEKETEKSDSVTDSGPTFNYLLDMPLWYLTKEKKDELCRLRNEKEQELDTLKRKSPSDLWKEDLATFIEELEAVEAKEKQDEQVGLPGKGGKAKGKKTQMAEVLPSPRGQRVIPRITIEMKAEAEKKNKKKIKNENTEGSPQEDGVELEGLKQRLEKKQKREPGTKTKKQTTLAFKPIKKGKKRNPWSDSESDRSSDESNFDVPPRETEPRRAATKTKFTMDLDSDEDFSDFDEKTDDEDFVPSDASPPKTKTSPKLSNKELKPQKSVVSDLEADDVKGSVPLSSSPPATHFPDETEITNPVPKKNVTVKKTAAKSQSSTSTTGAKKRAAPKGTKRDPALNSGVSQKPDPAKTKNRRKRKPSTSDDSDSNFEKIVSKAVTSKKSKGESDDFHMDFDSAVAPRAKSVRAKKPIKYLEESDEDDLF

Compound | IC50 (DU-145) | IC50 [1] | IC50 (Histone deacetylase 1) | IC50 [2] | IC50 (Histone deacetylase 8) | inhibition [3] | IC50 (SK-MES-1) | IC50 (MCF7) | Activity [9] | Activity [10] | also measured
O=C(CCCCCCC(=O)Nc1ccccc1)NO [VORINOSTAT] | 2120 nM | – | – | – | – | – | – | – | – | – | –
COc1cccc2c1C(=O)c1c(O)c3c(c(O)c1C2=O)C[C@@](O)(C(C)=O)C[C@@H]3O[C@H]1C[C@H](NCc2ccc(-c3cn(CCCCCCCC(=O)NO)nn3)cc2)[C@H](O)[C@H](C)O1 | 2060 nM | 4.2 nM | 11 nM | 19 nM | 379 nM | Active | 2.61 µM | 14.8 µM | – | – | –
COc1cccc2c1C(=O)c1c(O)c3c(c(O)c1C2=O)C[C@@](O)(C(C)=O)C[C@@H]3O[C@H]1C[C@H](NCc2ccc(-c3cn(CCCCCCC(=O)NO)nn3)cc2)[C@H](O)[C@H](C)O1 | 2920 nM | 0.9 nM | 8 nM | 20 nM | 710 nM | Active | 3.31 µM | 10.6 µM | – | – | –
COc1cccc2c1C(=O)c1c(O)c3c(c(O)c1C2=O)C[C@@](O)(C(C)=O)C[C@@H]3O[C@H]1C[C@H](NCc2ccc(-c3cn(CCCCC(=O)NO)nn3)cc2)[C@H](O)[C@H](C)O1 | 5390 nM | 89.9 nM | 4600 nM | 555 nM | – | Active | 15.3 µM | 24.5 µM | – | – | –
COc1cccc2c1C(=O)c1c(O)c3c(c(O)c1C2=O)C[C@@](O)(C(C)=O)C[C@@H]3O[C@H]1C[C@H](N)[C@H](O)[C@H](C)O1 [DAUNORUBICIN] | 90 nM | – | – | – | – | Active | 0.17 µM | 0.95 µM | inactive | inactive | inhibition [4]: inactive; inhibition [5]: Dose-dependent effect; inhibition [6]: Active; inhibition [7]: inactive; inhibition [8]: Active; inhibition [11]: Active; inhibition [12]: Active; Drug uptake [13]: Active; Drug uptake [14]: Active; Drug uptake [15]: Active; Drug uptake [16]: Active
COc1cccc2c1C(=O)c1c(O)c3c(c(O)c1C2=O)C[C@@](O)(C(C)=O)C[C@@H]3O[C@H]1C[C@H](NCc2ccc(-c3cn(CCCCCC(=O)NO)nn3)cc2)[C@H](O)[C@H](C)O1 | 1610 nM | – | – | 30 nM | 4130 nM | Active | 4.68 µM | 13.4 µM | inactive | inactive | inhibition [17]: Active; inhibition [18]: inactive; Drug uptake [19]: Active; Drug uptake [20]: Active; inhibition [21]: Active
